Source: ChEMBL document CHEMBL1131473, “A novel class of orally active non-peptide bradykinin B2 receptor antagonists. 1. Construction of the basic framework” (J Med Chem, 1998)

Key:
[1] = Compound at a dose of 10 mg/kg was orally administered to rats and Area under curve was reported; format: ADME, organism-based; set-up: dose 10 mg/kg, route oral; details: rat, in vivo, po
Outline: (§1)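 Male Sprague-Dawley rats (3), starved overnight, given compound orally in 0.5% methocel (0.5 mL/100 g). Femoral-artery blood sampled at 0, 0.5, 1, 2, 4 and 6 h. Intravenous arm used a DMSO solution into the femoral vein, sampled 0 min–6 h. Plasma extracted with CHCl3, dried, reconstituted in MeOH and quantified by HPLC peak area against spiked time-0 plasma standards.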

[2] = Compound at a dose of 10 mg/kg was orally administered to rats and Bioavailability was reported; format: ADME, organism-based; details: rat, in vivo, po, read-out: BA; outline: as §1
[3] = Compound at a dose of 10 mg/kg was orally administered to rats and maximum plasma concentration was reported; format: ADME, organism-based; set-up: dose 10 mg/kg, route oral; details: rat, po; outline: as §1
[4] = Compound at a dose of 10 mg/kg was orally administered to rats and Half-life value was reported; format: ADME, organism-based; set-up: dose 10 mg/kg, route oral; details: rat, in vivo, po; outline: as §1
B2 bradykinin receptor = target: T1, B2 bradykinin receptor (Cavia porcellus, UniProt O70526); experiment: In vitro for inhibition of specific binding of [3H]BK (0.06 nM) to bradykinin receptor B2 in guinea pig ileum membrane preparations.; format: cell membranes
T1 sequence (O70526 whole entry): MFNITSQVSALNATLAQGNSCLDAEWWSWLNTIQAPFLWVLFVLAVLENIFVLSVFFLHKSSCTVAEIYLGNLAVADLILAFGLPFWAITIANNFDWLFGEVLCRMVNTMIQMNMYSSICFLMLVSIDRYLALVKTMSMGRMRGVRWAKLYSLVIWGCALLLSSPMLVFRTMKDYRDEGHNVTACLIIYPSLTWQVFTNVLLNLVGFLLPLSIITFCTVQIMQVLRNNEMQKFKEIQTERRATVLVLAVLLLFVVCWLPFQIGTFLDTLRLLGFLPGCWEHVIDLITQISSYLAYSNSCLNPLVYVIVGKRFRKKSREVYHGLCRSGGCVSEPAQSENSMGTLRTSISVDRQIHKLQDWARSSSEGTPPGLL
Outline: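 Ileal membranes from male Hartley guinea pigs, prepared in TES/1,10-phenanthroline pH 6.8 by 1000g then 100000g spins. Assay buffer held bacitracin, DTT, 1 μM captopril and 0.1% BSA. Membranes (0.2 mg protein/mL) incubated with [3H]BK (final 0.06 nM) and varying compound concentrations for 60 min at room temperature. Bound ligand filtered on GF/B and counted by scintillation; nonspecific binding taken with 1 μM unlabeled BK.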

Cavia porcellus = experiment: In vivo functional antagonistic activity against BK-induced bronchoconstriction in guinea pigs at an oral dose of 1 mg/kg.
Outline: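 Male Hartley guinea pigs (470-750 g), fasted, anesthetized with pentobarbital (30 mg/kg ip), ventilated, given alcuronium iv and propranolol sc. BK (5 μg/kg iv) raised pulmonary insufflation pressure, measured by modified Konzett–Rössler. Compound in 0.5% methylcellulose, or vehicle, was given by oesophageal cannula. BK was repeated 30 min later. Response expressed as ΔPIP after drug over ΔPIP before drug ×100; Student's t-test vs control.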

Compound | IC50 (B2 bradykinin receptor) [nM] | other results
CCCC(=O)NCC(=O)N(C)c1ccc(Cl)c(COc2cccn3c(Br)c(C)nc23)c1Cl | 8.9 | AUC [1]: 11700 ng·h/mL; bioavailability [2]: 90%; Cmax [3]: 9970 ng/mL; half-life [4]: 18 min; inhibition in vivo at 1 mg/kg (Cavia porcellus): 52.7%
Cc1nc2c(OCc3c(Cl)ccc(N(C)C(=O)CNC(=O)CN(C)C)c3Cl)cccn2c1Br | 2.4 | AUC [1]: 940 ng·h/mL; bioavailability [2]: 32.8%; Cmax [3]: 290 ng/mL; half-life [4]: 18 min; inhibition in vivo at 1 mg/kg (Cavia porcellus): 72.4%
CCOC(=O)c1c(C)nc2c(OCc3c(Cl)cccc3Cl)cccn12 | > 100000 | 
Cc1nc2c(OCc3c(Cl)ccc(N(C)S(C)(=O)=O)c3Cl)cccn2c1Br | 2100 | 
C#CCOCc1c(C)nc2c(OCc3c(Cl)cccc3Cl)cccn12 | 7600 | 
Cc1nc2c(OCc3c(Cl)ccc(N(C)C(=O)CN)c3Cl)cccn2c1Br | 380 | 
COC(=O)N(C)c1ccc(Cl)c(COc2cccn3c(Br)c(C)nc23)c1Cl | 1400 | 
Cc1nc2c(OCc3c(F)cccc3Cl)cccn2c1Br | 1500 | 
Clc1cccc(Cl)c1COc1cccn2ccnc12 | 31000 | 
Cc1nc2c(OCc3c(Cl)cccc3Cl)cccn2c1CO | 7500 | 
COCC(=O)N(C)c1ccc(Cl)c(COc2cccn3c(Br)c(C)nc23)c1Cl | 580 | 
CC(=O)NC(C)C(=O)N(C)c1ccc(Cl)c(COc2cccn3c(Br)c(C)nc23)c1Cl (stereo not drawn) | 770 | 
CC(=O)N(Cc1c(Cl)cccc1Cl)c1cccn2c(Br)c(C)nc12 | > 100000 | 
CC(=O)NCC(=O)N(C)c1ccc(Cl)c(COc2cccn3c(Br)c(C)nc23)c1Cl | 16 | 
Cc1nc2c(OCc3c(Cl)cccc3Cl)cccn2c1Br | 230 | 
Cc1nc2c(COc3c(Cl)cccc3Cl)cccn2c1Br | > 100000 | 
COc1ccc(Cl)c(COc2cccn3c(Br)c(C)nc23)c1Cl | 540 | 
CC(=O)Nc1ccc(Cl)c(COc2cccn3c(Br)c(C)nc23)c1Cl | 1800 | 
Cc1nc2c(C(=O)Nc3c(Cl)cccc3Cl)cccn2c1Br | > 100000 | 
CCN(C(C)=O)c1ccc(Cl)c(COc2cccn3c(Br)c(C)nc23)c1Cl | 150 | 
CCN(C)c1ccc(Cl)c(COc2cccn3c(Br)c(C)nc23)c1Cl | 410 | 
CC(=O)OCC(=O)N(C)c1ccc(Cl)c(COc2cccn3c(Br)c(C)nc23)c1Cl | 500 | 
Cc1nc2c(OCc3c(Cl)ccc(Cl)c3Cl)cccn2c1Br | 490 | 
CCC(=O)N(C)c1ccc(Cl)c(COc2cccn3c(Br)c(C)nc23)c1Cl | 72 | 
Cc1cn2cccc(OCc3c(Cl)cccc3Cl)c2n1 | 4500 | 

Compound | IC50 (B2 bradykinin receptor) [nM] | other results
CC(=O)N(C)c1c(Cl)cc(Cl)c(COc2cccn3c(Br)c(C)nc23)c1Cl | 420 | 
Cc1nc2c(OCc3c(Cl)ccc([N+](=O)[O-])c3Cl)cccn2c1Br | 42 | 
Cc1nc2c(OCc3c(Cl)cccc3Cl)cccn2c1Cl | 200 | 
CCNC(=O)NCC(=O)N(C)c1ccc(Cl)c(COc2cccn3c(Br)c(C)nc23)c1Cl | 9 | AUC [1]: 58900 ng·h/mL; bioavailability [2]: 75%; Cmax [3]: 52600 ng/mL; half-life [4]: 30 min; inhibition in vivo at 1 mg/kg (Cavia porcellus): 57.2%
CCc1cn2cccc(OCc3c(Cl)cccc3Cl)c2n1 | 10000 | 
Cc1nc2c(C(=O)Oc3c(Cl)cccc3Cl)cccn2c1Br | > 100000 | 
Cc1nc2c(OCc3c(F)cccc3F)cccn2c1Cl | 1800 | 
Cc1nc2c(OCc3c(Br)cccc3Br)cccn2c1Cl | 1700 | 
CC(=O)N(C)CC(=O)N(C)c1ccc(Cl)c(COc2cccn3c(Br)c(C)nc23)c1Cl | 1600 | 
Cc1nc2c(/C=C/c3c(Cl)cccc3Cl)cccn2c1Br | > 100000 | 
Cc1nc2c(NCc3c(Cl)cccc3Cl)cccn2c1Cl | 1200 | 
CC(=O)NCCC(=O)N(C)c1ccc(Cl)c(COc2cccn3c(Br)c(C)nc23)c1Cl | 810 | 
CNC(=O)N(C)c1ccc(Cl)c(COc2cccn3c(Br)c(C)nc23)c1Cl | 350 | 
CCn1c(C)cc(C#N)c1-c1ccc(COc2cc(C)nc3ccccc23)cc1 | 31000 | 
CC(=O)N(C)c1ccc(Cl)c(COc2cccn3c(Br)c(C)nc23)c1Cl | 54 | 
Cc1nc2c(NC(=O)c3c(Cl)cccc3Cl)cccn2c1Cl | > 100000 | 
FC(F)(F)c1cn2cccc(OCc3c(Cl)cccc3Cl)c2n1 | > 100000 | 
Cc1nc2c(OCc3c(Cl)ccc(N)c3Cl)cccn2c1Br | 1500 | 
CCC(=O)NCC(=O)N(C)c1ccc(Cl)c(COc2cccn3c(Br)c(C)nc23)c1Cl | 19 | inhibition in vivo at 1 mg/kg (Cavia porcellus): 48.4%
Cc1nc2c(OCc3c(Cl)ccc(N(C)C(=O)CNS(C)(=O)=O)c3Cl)cccn2c1Br | 580 | inhibition in vivo at 1 mg/kg (Cavia porcellus): 48.4%
CCCNC(=O)NCC(=O)N(C)c1ccc(Cl)c(COc2cccn3c(Br)c(C)nc23)c1Cl | 26 | inhibition in vivo at 1 mg/kg (Cavia porcellus): 62.4%
CCCCC(=O)NCC(=O)N(C)c1ccc(Cl)c(COc2cccn3c(Br)c(C)nc23)c1Cl | 7.8 | inhibition in vivo at 1 mg/kg (Cavia porcellus): 29.7%
CNC(=O)NCC(=O)N(C)c1ccc(Cl)c(COc2cccn3c(Br)c(C)nc23)c1Cl | 46 | inhibition in vivo at 1 mg/kg (Cavia porcellus): 41.5%
CC(=O)NCC(=O)N(C)c1ccc(Cl)c(COc2cccn3c(Br)c(C)nc23)c1Cl.Cl | 16 | AUC [1]: 3150 ng·h/mL; Cmax [3]: 3640 ng/mL; half-life [4]: 25.2 min; inhibition in vivo at 1 mg/kg (Cavia porcellus): 62.3%
